To fix the notation:
B1: tRNA (parent)
chain: GUUCCGUUGGCGUAAUGGUAACGCGUCUCCCUCCUAAGGAGAAGACUGCGGGUUCGAGUCCCGUACGGAACG

Fewer inactive variants are shown than the library holds.

The variants in this data set derive from B1. Description: yeast fitness relative to wild type (ratio to wild type); higher = fitter; tRNA-Arg(CCU), competitive growth, 37 C, YPD. The gist of the method:
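A pool of Saccharomyces cerevisiae strains, each with a tRNA-Arg(CCU) gene variant at the native genomic locus, was competed in YPD at 37°C for 24 hours across six parallel replicates. The variants had been chemically synthesised at a 3% per-site mutation rate over 69 sites, and gene amplicons before and after competition were read by 100-nucleotide paired-end sequencing. Darwinian fitness relative to wild type rested on changes in genotype frequencies. Genotypes required ≥ 100 starting reads, and estimates < 0.5 were set to 0.5.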
As for GUUCCGUUGGCGUAAUGGUAUCGCGGCUCCCUCCUAAGGAGAAAACUGCGGGUUCGAGUCCCGUACGGAACG, the yeast fitness stood at 0.511. In the case of GUUCCGUUGGCGUAAUGGUAUCGCCUCUCCCUCCUAGGGAGAGGACUGCGGGUUCGAGUCCCGUGCGGAACG it was no more than 0.5. Take GUUCCGUUGGCGUAAUGGUAUCGCGUCUCCCUCCUAAGGAGAAGACUGCGGGUUCAAGUCCCGUACGGAACG: the yeast fitness is 0.646. In the case of GUUCCGUUGGCGUAAUGGUAUCGCGUCUCCCCCCUGUGGAGAAGACUGCGGGGUCGAGUCCCGUACGGAACG it was no more than 0.5. In the case of GUUCCGUUGGCGUAAUGGUAUCGCGUCUCCCUCCUAAGGAGAAGACUGCGGGUUCGAGUCCCGUAUGGAACG it was 0.78; in that of GUUCCGUUGGCGUAAUGGUAUCGCGAGUCGCUCCUUACGAGAAGAUUGGGGGUUCGAGUCCCGUUCGGAACG, no more than 0.5.

Regarding GUUCCGUUGGCGUAAUGGUAUCGCGUCUCCCUCCCAAGGAGAAAACUCCGGGUUGGAGUCCCGUACGGUACG, the yeast fitness is no more than 0.5. On to GUUCCGUUGGCGUAAUGGUAUCGCGUCUCCCUCCUAAGGAGAAGACUGCAGGUUCGAGUCCGGUACGGAACG, for which the yeast fitness turned out to be 0.601.

On to GUUCCGUUGGCGUAAUGGUAUCGCGUCUCCCUCCUAAGGAGAAGACGGCGGGUUCGAGUCCCGUACAGGACG, for which the yeast fitness was no more than 0.5. With GUUCCGUUGGCGUAAUGGUAUCGCGUCACCCUCCGAAGGAGAAGACUGCGGGUUCGAAUCCGGUACGGAACG, the yeast fitness is no more than 0.5.

As to GUUCCGUUGGCGUAAUGGUAUCGCAUCUCCCUCCUAAGGAGAAGACUGCGGGUUCUAGUCCCGUACGGAACG, the yeast fitness is no more than 0.5. In the case of GUUCCGUUGGCGUAAUGGUAUCGCGUCUCCCUCCUAAGAAGAAGACUGCGGGUUCGAGUCCCGUAUGGAACG it was 0.55; in that of GUUCCGUUGGCGUAAUGGUAUCGCGUCUCCCUCCUAAGGAGAAGACUGCGGGUUAGAGUCCCGUCCGGAACG, no more than 0.5. In the case of GUUCCGUUGGCGUAAUGGUAUCGCGUCUCCCUGCUAAGGAGAAGACUGCGGGUUUGAGUCCCGUACGGAACG it was no more than 0.5; in that of GUUCCGUUGGCGUAAUGGUAUCGCGUCUCCCUUCUAAGGAGAAGACUGCAGGUUCGAGUCCCGUACGGAACG, 0.621.

In the case of GUUCCGUUGGCGUAAUGGUAUCGCGUCUCCCUCCUAAGGAGAAGACUGCGGAUUCGAAUCCCGUACGGAACG, the yeast fitness was no more than 0.5.

Turning to GUUCCGUUGGCGUAAUGGUAUCGCGUCGCCCUCCUAAGGAGAAGACUGCGGGUUAGAAUCCCGUACGGAACG, the yeast fitness was no more than 0.5. GUUCCGUUGGCGUAAUGGUAUCGCGCCUCCCUCCUAAGGAGAAGGCUGCGGGUUCGAGUCCCGUACGGAACG: the yeast fitness was no more than 0.5. In the case of GUUCCGUUGGCGUAAUGGUAUCGCGUCUCCCUCCUAAGGAGAAGACUGCGGGUUCGAGUCCCAUACGGAACG it was 0.856; in that of GUUCCGUUGGCGUAAUGGUAUCGCGUCUCCCUCCUAAGGACACGACUGAGGGUUCGAGUCCUGUACGGAACG, no more than 0.5. In the case of GUUCCGUUGGCGUAAUGGUAUCGCGUCUCCCUCCUAAGGAGAAGACUGCGGGUUAGAGUCCCGUACGGAACG it was no more than 0.5; in that of GUUCCGUUGGCGUAAUGGUAUCGCGUCUCCCUCCUAAGGAGAAGACUGCGGCUUCGAGUCCCGUACGGAACG, no more than 0.5; in that of GUUCCGUUGGCGUAAUGGUAUCCCGUCUCCCUCCUAAGGAGAAGACUGCGGGUUCGAGUCCCGUACGGAACG, 0.579. In the case of GUUCCGUUGGCGUAAUGGUAUCGCGUCACCCUCCUAAGGUGAAGUCUGCGGGUUCGAGUCCCGUACGGAACG it was 0.878. Consider GUUCCGUUGGCGUAAUGGUAUCGCGUCUCCCUCCUAAGGAGAAGACUGCGGGUUCGAGUCCCGUACCGUACG, for which the yeast fitness was no more than 0.5. Regarding GUUCCGUUGGCGUAAUGGUAUCGCGUCUCCCUCCUAAGGAGAAGACUGCGGGUUCCAGUCCCACACCGUACG, the yeast fitness is no more than 0.5. GUUCCGUUGGCGUAAUGGUAUCGCGUCUCCCUCCUAAGGAGAAGACUGCCGGUUCGAGUCCCGUAGGGAACG: the yeast fitness is no more than 0.5. In the case of GUUCCGUUGGCGUAAUGGUAUCGCGUCUCCCUCCUAAGGAGAAGACUGCGGGUUCGAGUCCCGUACGCAACG it was 0.687; in that of GUUCCGUUGGCGUAAUGGUAUCGCGUCUCCCUCCUAAGGAGAAGACUGCGGGUUCGAGUCCGGUACGGAACG, 0.586; in that of GUUCCGUUGGCGUAAUGGUAUCGCGUCUCCCUCCUAAGGAGAAGACUGCGGGUUCGAGUCCCGCACGGAACG, 0.775. In the case of GUUCCGUUGGCGUAAUGGUAUCGCGUCUCCCUCCUAAGGAGAAGAUUGUGGGUACGAGUCCCGUACGGAACG it was no more than 0.5; in that of GUUCCGUUGGCGUAAUGGUAUCGCGCCUCCCUCCUAAGGAGAAGACUGCGGGUUCGAGUUCCGUACGGAACG, no more than 0.5; in that of GUUCCGUUGGCGUAAUGGUAUCGCGACUCCCUCCUAAGGAGAAGACUGCGGGUUCGAGUCCCGUACGGAACG, 0.722. In the case of GUUCCGUUGGCGUAAUGGUAUCGCGUCUCCCUCCUAAGGAAAAGACUGCGGGUUCGCGUCCCGUACGGAACG it was no more than 0.5; in that of GUUCCGUUGGCGUAAUGGUAUCGCGUCUCCCUCCUAAGGAGAAGACUGCGGAUUCGAGUCCCGUUCGGAACG, no more than 0.5. On to GUUCCGUUGGCGUAAUGGUAUCGCGUCUCCCUCCUAAGGAGAAGACUGCGGGAUCGAGUCCCGUAUGGAACG, for which the yeast fitness is no more than 0.5. Consider GUUCCGUUGGCGUAAUGGUAUCGCGUCUCCCUCCUAAGGAGAAGACUGUGGGUUCGAGUCCCGUACGGAACG, for which the yeast fitness came out at 0.781.

Turning to GUUCCGUUGGCGUAAUGGUAUCGCGUCUCCCUCCUAAGGAGAAGACUGUGGGUACGAGUCCCGCACGGAACG, the yeast fitness is no more than 0.5.

With GUUCCGUUGGCGUAAUGGUAUCGCGACUCCCUCCUACGGAGAAGACUGCGGGUUCGAGUCCGGUACGGAACG, the yeast fitness is no more than 0.5.

Consider GUUCCGUUGGCGUAAUGGUAUCGCGUCUCCCUCCUAAGGAGAAGACUGCGGGUUCGAGACCCGUACGGAACG, for which the yeast fitness turned out to be 0.587. In the case of GUUCCGUUGGCGUAAUGGUAUCGCGUCUCCCUCCUAAGGAGAAGACUGCGGGCUCGCGUCCCGUACGGAACG it was 0.619; in that of GUUCCGUUGGCGUAAUGGUAUCGCGUCUCCCUCCUAAGGAGAAGACUGCGGGUUGGAGUAGCGUAGGGAACG, no more than 0.5; in that of GUUCCGUUGGCGUAAUGGUAUCGCAUCUCCCUCCUAAGGAGAAGACUGCGAGUUCGAGUACCGUACGGAACG, no more than 0.5. In the case of GUUCCGUUGGCGUAAUGGUAUCGCGUCUCCCGCCUAAGGAGAAGACUCCGGGUUCGAGUCCCGUACGCAACG it was no more than 0.5. In the case of GUUCCGUUGGCGUAAUGGUAAAGCGUCUCCCUCCUGAGGAAAAGACUGCGGGUUCGAGUCCCGUACGGAACG it was 0.548. Regarding GUUCCGUUGGCGUAAUGGUAUCGCGUCUCCCUCAUAAGGAGAAGACUGCCGGUUCGAGUCCCGUACGGAACG, the yeast fitness came out at 0.535. GUUCCGUUGGCGUAAUGGUAUCGCAUCUCCCUCCUAAGGAGAAGACUGCGGGUUCGAGUUCCGUACGUAACG: the yeast fitness is no more than 0.5. Consider GUUCCGUUGGCGUAAUGGUAUCGCGUCUCCCACCUAAGGAGAAGACUGCGGGUUCGAGUCCCGUACGGAGCG, for which the yeast fitness was no more than 0.5. In the case of GUUCCGUUGGCGUAAUGGUAAAGCGUCUCCCUCCUACGGAGAAGACUGCGGGUUCGAGUCCCGUGCGGAACG, the yeast fitness worked out at 0.691. In the case of GUUCCGUUGGCGUAAUGGUAUCCCGUCUCCCUCCUUAGGAGAAGACUGCGGGUUCGAGUCCCGUACGGAACG it was no more than 0.5. Regarding GUUCCGUUGGCGUAAUGGUAUCGCGGCUCCCUCCUAAGGAGAAGACUGCGGGUUCGAGUCCCGUACGGACCG, the yeast fitness is 0.729. For GUUCCGUUGGCGUAAUGGUAUCGCGUCUCCCGCCUAAGGAGAAGACUGCGCGUUCGAGUCUCGUACGGAACG, the yeast fitness came out at 0.541.

For the variant GUUCCGUUGGCGUAAUGGUAUCGCGUCUCCCUCCUAAGGAGAAGACUGCGGGUUCGAGUUCCGUACUGAACG, the yeast fitness is no more than 0.5. In the case of GUUCCGUUGGCGUAAUGGUAUCGCGUCUCCCUCCUAAGGAGAAGACUGCGGGUGCGAGUCCCGUACGGAACG it was no more than 0.5; in that of GUUCCGUUGGCGUAAUGGUAUCACGUCUCCCUCCUAAGGAGAAGACUGAGGGUUCGAGUCCCGUACGGAACG, no more than 0.5. In the case of GUUCCGUUGGCGUAAUGGUAUCGCGUCUCCCUCGUAAGGAGAAGACUGCGGGUUCGAGUCCCGUACGGAACG it was 0.597; in that of GUUCCGUUGGCGUAAUGGUAUCGCGUCUCCCUCAUAAGGAGAAGACUGCGGGUUCGAGUCCCGUACGGAACG, 0.573; in that of GUUCCGUUGGCGUAAUGGUAAAGCGUCUCCCUCCUAUGGAGAAGACUGCGGGUUCGAGUCCCGUACGGAACG, 0.578. In the case of GUUCCGUUGGCGUAAUGGUAUCGCGUCUCCCUCCUAAGGAGAAGACUGCGGGUUCGAGUCUCGUACGGAACG it was 0.709; in that of GUUCCGUUGGCGUAAUGGUAUCGCGUCUCCCCCCUGUGGAGAAGACUGCGGGUUCGAGUCCCGUACGGAACG, no more than 0.5; in that of GUUCCGUUGGCGUAAUGGUAUCGCGUCUCCCUCCUAAGGAGAAGACUGCGGGCGCGAGUCCCGUACGGAACG, no more than 0.5.

On to GUUCCGUUGGCGUAAUGGUAUCGCGUCUCCCUCCUAAGGAGAAGAUUGCGGGUUACAGUCCCGUACGGAACG, for which the yeast fitness is no more than 0.5. In the case of GUUCCGUUGGCGUAAUGGUAUCGCGUCUCCCUCCUAAGGAGAAGACGGCGGGUUCGAGACCCGUACGGAACG it was no more than 0.5; in that of GUUCCGUUGGCGUAAUGGUAUCGCGUCUCCCCCCUAAGGAGAAGACUGUGGGUUCGCGUCCCGUACGGAACG, 0.595. Turning to GUUCCGUUGGCGUAAUGGUAUCGCGUCUCCCGCCUAGGGAGAAGGCUGCGGGUUAGAGUCCCGUACGGAACG, the yeast fitness is no more than 0.5. Turning to GUUCCGUUGGCGUAAUGGUAUCGCGUCCGCCUCCUAAGGAGAAGACUGGGGGUUCGAGUCCCGUACGGAUCG, the yeast fitness was no more than 0.5. In the case of GUUCCGUUGGCGUAAUGGUAUCCCGUCUCCCUCCUAAGGAGAAGACUGUGGGUUCGAGUCCCGUACGGAACG it was no more than 0.5; in that of GUUCCGUUGGCGUAAUGGUAUCGCGUCUCCCUCCUAAGGAGAAGACUGCGGGUUCGAGUCCCGUACAGAACG, 0.818; in that of GUUCCGUUGGCGUAAUGGUAAAGCGUCUCCCUCCUGAGGAGGAGACUGCGGGUUCGAGUCCCGUACGGAACG, no more than 0.5.

Consider GUUCCGUUGGCGUAAUGGUAUCGCAUCUCCCUCCUAAGGAGAAGACUGCGGGUUCGAGUCCAGUACGGAACG, for which the yeast fitness is no more than 0.5. In the case of GUUCCGUUGGCGUAAUGGUAUCGCGUCUCCCUCCUAAGGAGAAGACUGAGGGUUCGAGUCCGGUACGUAACG it was 0.626; in that of GUUCCGUUGGCGUAAUGGUAAAGCGUCUCCCUCCUAAGGAGAAGACUGCGGGUUCGAGUCCCGUACGGAACG, 1. In the case of GUUCCGUUGGCGUAAUGGUAUCGCGUCUCCCUCCUAAGGAGAAGACUGCGGCUUCGGGUCUCGUACGGAACG it was no more than 0.5. As to GUUCCGUUGGCGUAAUGGUAUCGCGUCUCCCUCCUAACGAGAACACUGCGGGUUCGAGUCCAGUACGGAACG, the yeast fitness was no more than 0.5. In the case of GUUCCGUUGGCGUAAUGGUAUCGCAUCUCCCUCCUAAGGAGAAGACUGCGGGUUCGAGUCCCGUACGGAACG it was 0.757.
